From ChEMBL document CHEMBL3102691, “4-Quinolone alkaloids from Melochia odorata” (J Nat Prod, 2014)

Key:
[1] = tested on: Human immunodeficiency virus 1; assay: Antiviral activity against HIV1 infected in human CEM-TART cells assessed as inhibition of viral p24 antigen production at 0.95 uM after 48 hrs by FACS analysis; assay type: functional; settings: Human immunodeficiency virus 1, CEM-TART
Procedure, shortened: (§1)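 HIV-infected CEM-TART cells, 48 h. Cells washed in PBS and blocked with murine myeloma IgG (1:100, 30 min, 4 °C). Then fixed in PBS/1% paraformaldehyde/0.05% Triton X100 and stained with AG3.0 mouse anti-P24 (1:50). FITC goat anti-mouse secondary, 30 min at 4 °C each step. Intracellular P24 read by flow cytometry. AZT 5 or 0.5 μg/mL controls.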

[2] = Therapeutic index, ratio of LC50 for human CEM-TART cells to EC50 for HIV-1 infected in human CEM-TART cells; assay type: cell-based; settings: read-out: TI
[3] = Cytotoxicity against human CEM-TART cells assessed as cell viability after 72 hrs by MTT assay; assay type: cell-based; settings: read-out: LC50
Procedure, shortened: (§2)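 20,000 CEM-TART cells with compound (DMSO, 0.5% final) in RPMI/20% FBS with antibiotic; 72 h at 37 °C, 5% CO2; MTT (5 mg/mL in PBS) added, formazan dissolved in DMSO/0.1% SDS and read on plate reader; triplicate or quadruplicate. Highest concentration tested 100 μM.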

[4] = tested on: Human immunodeficiency virus 1; assay: Antiviral activity against HIV-1 infected in human CEM-TART cells assessed as protection against virus-induced cytopathicity after 96 hrs by MTT assay; assay type: functional, organism-based
Procedure, shortened: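 1A2 subclone of CEM-TART (more lysis-sensitive) in RPMI 1640/20% FBS; compound in DMSO (1% vol) added 2 h after HIV infection; 96 h at 37 °C, 5% CO2; viability by MTT (3–4 h), formazan dissolved in DMSO/0.1% SDS, A570. Triplicates per plate; EC50 = concentration giving 50% of protection by 5 μM AZT, data from ≥3 experiments combined.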

[5] = Cytotoxicity against human CEM-TART cells assessed as cell viability at 100 uM after 72 hrs by MTT assay; assay type: cell-based; procedure, shortened: as §2
[6] = tested on: Human immunodeficiency virus 1; assay: Antiviral activity against HIV1 infected in human CEM-TART cells assessed as inhibition of viral p24 antigen production at 1.7 uM after 48 hrs by FACS analysis; assay type: functional; settings: Human immunodeficiency virus 1, CEM-TART; procedure, shortened: as §1
[7] = Human immunodeficiency virus 1, CEM-TART, 96 h, read-out: EC50

Compound | inhibition at 0.95 µM [1] | selectivity ratio [2] | CC50 at 72 h [3] | EC50 [4, 7] | Activity [5] | EC50 ([4]; cem-tart) | inhibition at 1.7 µM [6]
COc1c(C)[nH]c2ccc3c(c2c1=O)[C@@H]1CCC[C@@]3(c2ccccc2)O1 | > 50% | 13 | 11 µM | 0.84 µM | – | – | –
Cc1[nH]c2ccc3c(c2c(=O)c1O[C@@H]1O[C@H](CO)[C@@H](O)[C@H](O)[C@H]1O)[C@@H]1CC[C@H](O)[C@@]3(c2ccccc2)O1 | – | – | – | – | Non-toxic | Not Active | –
COc1ccccc1[C@@]1(O)c2ccc3[nH]c(C)c(OC)c(=O)c3c2[C@@H]2CC[C@H]1O2 | – | 2 | 102 µM | 56.2 µM | – | – | > 50%
Cc1cn([C@H]2C[C@H](N=[N+]=[N-])[C@@H](CO)O2)c(=O)[nH]c1=O [ZIDOVUDINE] | – | – | 89.5 µM | 1.3 µM | – | – | –
